# Data from publication PMC11319934 (PNAS Nexus, 2024).
# Bridge positions count the residues as written; N and C are the ends. Square brackets hold non-standard residues; d marks the D form. Peptide text beside a SMILES is read from it. * marks the point of attachment. X1 = CN(C)c1ccc2c(-c3ccc(C(=O)*)cc3C(=O)[O-])c3ccc(=[N+](C)C)cc-3oc2c1; R5 = C=CCCC[C@@](C)(N)C(=O)O; S5 = C=CCCC[C@](C)(N)C(=O)O
# Assays:
# [1] = tested on: A. thaliana seedlings (Col-0); test: Root growth of A. thaliana seedlings with MeJA; format: in vivo, Arabidopsis thaliana; conditions: 7-day-old Col-0 seedlings, MeJA 50 µM on 1/2 MS, n = 15
# In short: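 Surface-sterilized Col-0 seeds stratified 2–3 days at 4°C. Grown on half-strength MS plates (2% sucrose, 0.4% gellan gum) with MeJA (50 µM) ± test compound (10 µM), under 16 h light (75 µmol m-2 s-1)/8 h dark at 22°C. Whole-seedling root length measured (n = 15). Repeated three times; one-way ANOVA/Tukey's HSD, P < 0.01.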
# [2] = tested on: M. polymorpha gemmalings (Tak-1); test: Growth; format: in vivo, Marchantia polymorpha; conditions: Tak-1 gemmalings on 1/2 B5 medium, OPDA 50 µM, n = 24
# In short: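 Tak-1 gemmalings grown 2 weeks on half-strength Gamborg's B5 with 1% agar, containing OPDA (50 µM) ± test compound (10 µM). Continuous light 50–60 µmol m-2 s-1, 22°C. Plant area measured in mm2 (n = 24). Experiment repeated three times; one-way ANOVA/Tukey's HSD, P < 0.01.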
# [3] = target: T1, His-MYC3-FLAG (His6-SUMO-MYC3(44–238)-FLAG) (Arabidopsis thaliana, UniProt Q9FIP9); test: Fluorescence anisotropy; format: binding; conditions: for fold lower Kd with His-MYC3-FLAG than that of 1: ratio of Kd of 1 to Kd of the peptide
# T1 sequence (Q9FIP9 44-238): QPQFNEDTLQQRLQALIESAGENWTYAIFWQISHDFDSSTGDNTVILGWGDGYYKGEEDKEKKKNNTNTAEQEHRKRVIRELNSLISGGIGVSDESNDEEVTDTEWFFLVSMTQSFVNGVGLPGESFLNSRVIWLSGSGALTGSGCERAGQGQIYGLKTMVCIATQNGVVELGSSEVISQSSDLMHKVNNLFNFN
# His-EIL1-FLAG = target: T2, His-EIL1-FLAG (Arabidopsis thaliana, UniProt Q9SLH0); test: Fluorescence anisotropy; format: binding
# T2 sequence (Q9SLH0 201-501): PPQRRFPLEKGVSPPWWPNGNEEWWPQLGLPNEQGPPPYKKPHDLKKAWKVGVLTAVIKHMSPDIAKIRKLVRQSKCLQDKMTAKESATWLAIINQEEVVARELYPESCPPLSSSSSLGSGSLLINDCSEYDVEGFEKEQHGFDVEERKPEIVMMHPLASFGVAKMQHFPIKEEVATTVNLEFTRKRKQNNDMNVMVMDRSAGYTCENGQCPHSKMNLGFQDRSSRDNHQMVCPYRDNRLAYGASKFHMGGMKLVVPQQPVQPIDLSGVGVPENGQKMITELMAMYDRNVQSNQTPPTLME
# In short: (§1)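 FA titration at 25°C in 20 mM Tris-HCl pH 8.0, 200 mM NaCl, 10% glycerol, 10% cOmplete EDTA-free, with 2-mercaptoethanol (EIN3/EIL1 family). Protein added dropwise to 100 nM TMR-labelled peptide; His-EIN3-FLAG titrated 0–2 µM. Anisotropy read at ex/em 543/573.5 nm. Each point is the average of three independent measurements. Apparent Kd obtained by nonlinear curve fitting.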
# [4] = target: T3, His-EIN3-FLAG (His6-SUMO-EIN3(200–500)-FLAG) (Arabidopsis thaliana, UniProt O24606); test: Fluorescence anisotropy; format: binding
# T3 sequence (O24606 200-500): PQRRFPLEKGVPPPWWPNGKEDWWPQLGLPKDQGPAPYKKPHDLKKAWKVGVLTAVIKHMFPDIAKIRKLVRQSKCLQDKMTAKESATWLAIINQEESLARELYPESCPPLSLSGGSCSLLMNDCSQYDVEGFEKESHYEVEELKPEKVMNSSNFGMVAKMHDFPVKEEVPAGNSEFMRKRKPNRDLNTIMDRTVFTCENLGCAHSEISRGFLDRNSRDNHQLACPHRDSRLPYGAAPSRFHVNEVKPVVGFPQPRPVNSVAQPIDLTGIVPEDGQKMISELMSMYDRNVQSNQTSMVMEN
# In short: as §1
Structure (SMILES),Kd [3] [nM],Kd [4] [nM],fold lower Kd with His-MYC3-FLAG than that of 1 [3] [fold],other results
"CC/C=C\CC1C(=O)CCC1CC(=O)OC (stereo not shown) [MeJA, methyl jasmonate, reference compound]",–,–,–,root growth of seedlings [1]: severe root growth inhibition
"CC/C=C\C[C@@H]1C(=O)C=C[C@@H]1CCCCCCCC(=O)O [OPDA, reference compound]",–,–,–,plant growth (plant area) [2]: inhibited plant growth
CC[C@H](C)[C@H](NC(=O)[C@H](C)NC(=O)CNC(=O)[C@H](CCC(N)=O)NC(=O)[C@@H](NC(=O)[C@H](CC(=O)O)NC(=O)[C@H](CCCNC(=N)N)NC(=O)[C@H](Cc1ccccc1)NC(=O)[C@H](CO)NC(=O)[C@H](CCCNC(=N)N)NC(=O)[C@H](CCCNC(=N)N)NC(=O)[C@H](CCCNC(=N)N)NC(=O)[C@H](CC(=O)O)NC(=O)[C@H](CC(C)C)NC(=O)[C@H](Cc1ccccc1)NC(=O)[C@H](CCCCN)NC(=O)[C@H](CCC(N)=O)NC(=O)[C@H](Cc1ccccc1)NC(=O)c1ccc(-c2c3ccc(=[N+](C)C)cc-3oc3cc(N(C)C)ccc23)c(C(=O)[O-])c1)[C@@H](C)CC)C(=O)N[C@@H](CO)C(=O)N[C@@H](CCCCN)C(=O)N[C@H](C(=O)N[C@@H](CC(=O)O)C(=O)N1CCC[C@H]1C(=O)N[C@@H](CCC(=O)O)C(=O)N[C@H](C(=O)N[C@H](C(=O)N[C@@H](CCCCN)C(=O)N[C@@H](CO)C(=O)N[C@@H](CC(C)C)C(=O)N[C@@H](CC(C)C)C(=O)N[C@@H](C)C(=O)N[C@@H](CO)C(=O)N[C@H](C(=O)O)[C@@H](C)O)[C@@H](C)CC)[C@@H](C)CC)[C@@H](C)CC [compound 1] (X1-FQKFLDRRRSFRDIQGAISKIDPEIIKSLLAST-OH),210,–,–,Kd (His-EIL1-FLAG): 440 nM
CC[C@H](C)[C@H](NC(=O)[C@H](CCCCN)NC(=O)[C@H](CO)NC(=O)[C@@H](NC(=O)[C@]1(C)CCCC=CCCC[C@](C)(NC(=O)[C@H](CCCNC(=N)N)NC(=O)[C@H](Cc2ccccc2)NC(=O)[C@H](CO)NC(=O)[C@H](CCCNC(=N)N)NC(=O)[C@H](CCCNC(=N)N)NC(=O)[C@H](CCCNC(=N)N)NC(=O)[C@H](CC(=O)O)NC(=O)[C@H](CC(C)C)NC(=O)[C@H](Cc2ccccc2)NC(=O)[C@H](CCCCN)NC(=O)[C@H](CCC(N)=O)NC(=O)[C@H](Cc2ccccc2)NC(=O)c2ccc(-c3c4ccc(=[N+](C)C)cc-4oc4cc(N(C)C)ccc34)c(C(=O)[O-])c2)C(=O)N[C@@H]([C@@H](C)CC)C(=O)N[C@@H](CCC(N)=O)C(=O)NCC(=O)N1)[C@@H](C)CC)C(=O)N[C@@H](CC(=O)O)C(=O)N1CCC[C@H]1C(=O)N[C@@H](CCC(=O)O)C(=O)N[C@H](C(=O)N[C@H](C(=O)N[C@@H](CCCCN)C(=O)N[C@@H](CO)C(=O)N[C@@H](CC(C)C)C(=O)N[C@@H](CC(C)C)C(=O)N[C@@H](C)C(=O)N[C@@H](CO)C(=O)N[C@H](C(=O)O)[C@@H](C)O)[C@@H](C)CC)[C@@H](C)CC [compound 2] (X1-FQKFLDRRRSFR[S5]IQG[S5]ISKIDPEIIKSLLAST-OH; staple 13-17),61,290,7,–
CC[C@H](C)[C@H](NC(=O)[C@H](C)NC(=O)CNC(=O)[C@H](CCC(N)=O)NC(=O)[C@@H](NC(=O)[C@H](CC(=O)O)NC(=O)[C@H](CCCNC(=N)N)NC(=O)[C@H](Cc1ccccc1)NC(=O)[C@H](CO)NC(=O)[C@H](CCCNC(=N)N)NC(=O)[C@H](CCCNC(=N)N)NC(=O)[C@H](CCCNC(=N)N)NC(=O)[C@H](CC(=O)O)NC(=O)[C@H](CC(C)C)NC(=O)[C@H](Cc1ccccc1)NC(=O)[C@H](CCCCN)NC(=O)[C@H](CCC(N)=O)NC(=O)[C@H](Cc1ccccc1)NC(=O)c1ccc(-c2c3ccc(=[N+](C)C)cc-3oc3cc(N(C)C)ccc23)c(C(=O)[O-])c1)[C@@H](C)CC)C(=O)N[C@@H](CO)C(=O)N[C@@H](CCCCN)C(=O)N[C@H](C(=O)N[C@@H](CC(=O)O)C(=O)N1CCC[C@H]1C(=O)N[C@@H](CCC(=O)O)C(=O)N[C@]1(C)CCCC=CCCC[C@@](C)(C(=O)N[C@@H](CC(C)C)C(=O)N[C@@H](CC(C)C)C(=O)N[C@@H](C)C(=O)N[C@@H](CO)C(=O)N[C@H](C(=O)O)[C@@H](C)O)NC(=O)[C@H](CCCCN)NC(=O)[C@H]([C@@H](C)CC)NC1=O)[C@@H](C)CC [compound 3] (X1-FQKFLDRRRSFRDIQGAISKIDPE[R5]IK[S5]LLAST-OH; staple 25-28),310,600,0.67,–
